The target in experiment [1] is T1, Acetyl-CoA carboxylase 2 (Homo sapiens, UniProt O00763). Kind of experiment: Inhibition of full length recombinant C-terminal His-tagged human ACC2 expressed in baculovirus infected sf9 cells at 30 uM using acetyl-CoA as substrate after 90 mins by ATP consumption assay relative to N-(4-(4-(4-isopropoxyphenoxy)phenyl)but-3-yn-2-yl)acetamide. An outline of the steps:
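ATP-consumption assay with His-tagged human ACC2 (50 ng/well), 0.5 mM acetyl-CoA, 0.5 μM ATP and bicarbonate/citrate/Mg2+ in HEPES pH 7.5, run 90 min at 37 °C. Residual ATP was measured. Inhibition at 30 μM is expressed as a percentage of the maximum inhibition reached by the reference ACC inhibitor (set to 100%).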
Target sequence in this assay (O00763 whole entry, looked up): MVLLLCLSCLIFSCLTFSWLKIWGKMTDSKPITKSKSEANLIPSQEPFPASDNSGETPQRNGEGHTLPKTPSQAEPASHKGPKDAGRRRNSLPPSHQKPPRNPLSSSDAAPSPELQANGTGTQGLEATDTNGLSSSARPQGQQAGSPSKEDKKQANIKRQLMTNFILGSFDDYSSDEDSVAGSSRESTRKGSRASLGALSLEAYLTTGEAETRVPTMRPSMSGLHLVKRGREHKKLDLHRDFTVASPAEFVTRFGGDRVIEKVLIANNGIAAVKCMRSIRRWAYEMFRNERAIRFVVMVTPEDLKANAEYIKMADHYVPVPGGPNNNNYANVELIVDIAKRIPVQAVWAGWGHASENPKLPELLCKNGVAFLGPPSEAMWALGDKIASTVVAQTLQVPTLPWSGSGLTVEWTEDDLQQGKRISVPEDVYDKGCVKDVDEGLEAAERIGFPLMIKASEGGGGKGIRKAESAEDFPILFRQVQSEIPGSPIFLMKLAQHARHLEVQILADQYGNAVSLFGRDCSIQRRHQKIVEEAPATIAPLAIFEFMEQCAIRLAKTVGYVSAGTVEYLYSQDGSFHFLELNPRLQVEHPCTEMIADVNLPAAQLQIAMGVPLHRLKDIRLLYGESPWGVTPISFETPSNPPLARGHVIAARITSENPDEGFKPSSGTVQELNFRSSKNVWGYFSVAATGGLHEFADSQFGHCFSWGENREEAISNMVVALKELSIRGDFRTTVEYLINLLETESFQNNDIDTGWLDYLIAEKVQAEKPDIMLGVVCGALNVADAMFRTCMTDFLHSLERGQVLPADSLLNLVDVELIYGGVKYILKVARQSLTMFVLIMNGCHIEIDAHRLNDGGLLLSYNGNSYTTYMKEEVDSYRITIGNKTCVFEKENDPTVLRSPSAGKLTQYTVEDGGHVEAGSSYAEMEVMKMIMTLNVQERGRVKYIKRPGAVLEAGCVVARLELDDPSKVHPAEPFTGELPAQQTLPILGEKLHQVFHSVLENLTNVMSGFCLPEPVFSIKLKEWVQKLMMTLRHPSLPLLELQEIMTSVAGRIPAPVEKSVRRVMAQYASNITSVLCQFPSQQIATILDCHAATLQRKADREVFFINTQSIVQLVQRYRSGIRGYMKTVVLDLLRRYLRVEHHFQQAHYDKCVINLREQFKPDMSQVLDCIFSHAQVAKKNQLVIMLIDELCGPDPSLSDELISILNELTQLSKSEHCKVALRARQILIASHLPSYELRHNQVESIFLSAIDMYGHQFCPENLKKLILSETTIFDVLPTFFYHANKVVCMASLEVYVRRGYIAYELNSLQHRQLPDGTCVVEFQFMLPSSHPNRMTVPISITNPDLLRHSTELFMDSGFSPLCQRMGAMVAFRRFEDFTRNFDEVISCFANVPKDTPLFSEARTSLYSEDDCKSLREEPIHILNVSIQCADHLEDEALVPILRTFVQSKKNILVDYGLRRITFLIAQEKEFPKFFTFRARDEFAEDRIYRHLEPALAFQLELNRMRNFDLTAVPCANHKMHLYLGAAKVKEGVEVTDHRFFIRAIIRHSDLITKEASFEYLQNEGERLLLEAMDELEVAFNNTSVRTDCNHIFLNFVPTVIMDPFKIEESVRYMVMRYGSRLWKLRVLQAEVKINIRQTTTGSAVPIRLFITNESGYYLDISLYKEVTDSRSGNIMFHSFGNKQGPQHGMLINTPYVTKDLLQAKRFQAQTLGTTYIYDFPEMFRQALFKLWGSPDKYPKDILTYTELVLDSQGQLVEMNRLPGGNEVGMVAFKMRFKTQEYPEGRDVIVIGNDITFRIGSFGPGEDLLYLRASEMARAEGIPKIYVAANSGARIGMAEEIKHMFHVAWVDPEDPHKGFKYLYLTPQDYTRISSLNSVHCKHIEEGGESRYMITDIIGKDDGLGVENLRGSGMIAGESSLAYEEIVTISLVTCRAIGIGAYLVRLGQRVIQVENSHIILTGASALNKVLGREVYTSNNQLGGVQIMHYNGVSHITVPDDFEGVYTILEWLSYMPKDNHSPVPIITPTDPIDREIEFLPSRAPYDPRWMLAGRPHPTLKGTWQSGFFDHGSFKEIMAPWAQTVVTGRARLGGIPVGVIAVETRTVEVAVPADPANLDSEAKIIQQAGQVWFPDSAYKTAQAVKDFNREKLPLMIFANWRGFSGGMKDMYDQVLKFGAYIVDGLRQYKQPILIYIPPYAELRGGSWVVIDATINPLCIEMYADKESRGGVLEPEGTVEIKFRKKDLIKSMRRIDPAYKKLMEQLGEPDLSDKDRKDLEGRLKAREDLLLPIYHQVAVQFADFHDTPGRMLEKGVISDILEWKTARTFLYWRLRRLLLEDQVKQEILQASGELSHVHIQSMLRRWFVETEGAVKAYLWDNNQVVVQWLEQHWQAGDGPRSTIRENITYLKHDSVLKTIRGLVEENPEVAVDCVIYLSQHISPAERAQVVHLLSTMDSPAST

Experiment [2] concerns the target T1, Acetyl-CoA carboxylase 2. Kind of experiment: Inhibition of full length recombinant C-terminal His-tagged human ACC2 expressed in baculovirus infected sf9 cells using acetyl-CoA as substrate after 90 mins by ATP consumption assay. Put shortly:
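Recombinant C-terminal His-tagged human ACC2 (50 ng/well) was run in 30 mM HEPES pH 7.5 with 18 mM NaHCO3, 1.0 mg/mL BSA, 0.5 μM ATP, 1 mM DTT, 4 mM MgCl2, 2 mM sodium citrate, 0.5 mM acetyl-CoA and 1% DMSO. Inhibitor ranged 0–100 μM. Enzyme addition started the reaction, then 90 min at 37 °C. Residual ATP was read by luminescence. Triplicates; IC50 from dose–response curves.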
Target sequence in this assay (O00763 whole entry): as the sequence (O00763 whole entry, looked up) above

Experiment [3] addresses T2, Peroxisome proliferator-activated receptor delta (Homo sapiens, UniProt Q03181).
T2 sequence (Q03181 whole entry): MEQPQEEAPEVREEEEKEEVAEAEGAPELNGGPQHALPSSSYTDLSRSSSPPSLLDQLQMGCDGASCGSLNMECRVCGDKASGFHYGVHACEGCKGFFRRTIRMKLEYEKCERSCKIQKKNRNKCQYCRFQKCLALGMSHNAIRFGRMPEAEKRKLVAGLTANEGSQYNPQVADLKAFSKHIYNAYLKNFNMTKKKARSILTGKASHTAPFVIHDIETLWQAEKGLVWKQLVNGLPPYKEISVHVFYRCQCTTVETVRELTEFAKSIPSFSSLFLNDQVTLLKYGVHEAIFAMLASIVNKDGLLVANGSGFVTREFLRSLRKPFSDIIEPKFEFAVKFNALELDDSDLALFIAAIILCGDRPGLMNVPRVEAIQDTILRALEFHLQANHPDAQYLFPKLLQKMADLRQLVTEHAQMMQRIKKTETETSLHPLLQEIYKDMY
Kind of experiment: Agonist activity at GAL4-tagged human PPARdelta ligand binding domain chimeric receptor expressed in HEK293 cells after 24 hrs by luciferase reporter gene assay. The format is cell-based. Background: Reporter assays use an easily measured gene product as a stand-in for the process of interest.

Experiment [4] deals with T3, Peroxisome proliferator-activated receptor alpha (Homo sapiens, UniProt Q07869).
T3 sequence (Q07869 whole entry): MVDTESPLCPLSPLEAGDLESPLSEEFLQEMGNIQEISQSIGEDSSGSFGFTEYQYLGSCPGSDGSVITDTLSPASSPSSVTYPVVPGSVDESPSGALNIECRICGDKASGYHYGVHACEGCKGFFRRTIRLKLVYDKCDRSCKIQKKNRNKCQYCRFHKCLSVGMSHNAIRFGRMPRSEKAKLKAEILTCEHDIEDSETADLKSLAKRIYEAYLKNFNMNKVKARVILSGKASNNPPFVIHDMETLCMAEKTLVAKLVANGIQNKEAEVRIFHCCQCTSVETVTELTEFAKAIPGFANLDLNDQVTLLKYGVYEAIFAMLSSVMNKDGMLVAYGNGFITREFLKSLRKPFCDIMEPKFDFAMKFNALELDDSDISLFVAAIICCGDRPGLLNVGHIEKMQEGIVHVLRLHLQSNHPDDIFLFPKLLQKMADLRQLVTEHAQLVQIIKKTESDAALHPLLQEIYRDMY
Nature of the experiment: Agonist activity at GAL4-tagged human PPARalpha ligand binding domain chimeric receptor expressed in HEK293 cells after 24 hrs by luciferase reporter gene assay. The format is cell-based. Put shortly: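 HEK293 cells seeded at 20% confluence the day before. They were co-transfected by calcium phosphate with a CMX-GAL4N-hPPARα, γ or δ LBD plasmid (30 ng), TK-MH100x4-Luc reporter (100 ng) and CMX-β-galactosidase (10 ng). After 24 h, compound was added for 24 h (final 0.5% DMSO). Luciferase was read and normalized to β-galactosidase (2-nitrophenyl-β-D-galactopyranoside, A405). Triplicates; EC50 taken from dose–response curves.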

The target in experiment [5] is T4, Peroxisome proliferator-activated receptor alpha (Homo sapiens) (UniProt Q07869).
T4 sequence (whole entry): T3 sequence (Q07869 whole entry)
Nature of the experiment: Agonist activity at GAL4-tagged human PPARalpha ligand binding domain chimeric receptor expressed in HEK293 cells after 24 hrs by luciferase reporter gene assay relative to GW7647. Type of experiment: cell-based.

The target of experiment [6] is T5, Peroxisome proliferator-activated receptor delta (Homo sapiens) (UniProt Q03181).
T5 sequence (whole entry): T2 sequence (Q03181 whole entry)
Kind of experiment: Agonist activity at GAL4-tagged human PPARdelta ligand binding domain chimeric receptor expressed in HEK293 cells after 24 hrs by luciferase reporter gene assay relative to GW501516. Type of experiment: cell-based.

Experimental findings from ChEMBL document CHEMBL3861985, “Discovery of N-(1-(3-(4-phenoxyphenyl)-1,2,4-oxadiazol-5-yl)ethyl)acetamides as novel acetyl-CoA carboxylase 2 (ACC2) inhibitors with peroxisome proliferator-activated receptor α/δ (PPARα/δ) dual agonistic activity” (Bioorg Med Chem, 2016) are described below.

As usually defined, the IC50 is the concentration needed to halve the response being measured. Take `CC(=O)NCc1nc(-c2ccc(Oc3ccc(OC(C)C)cc3)cc2)no1`: the Imax at Acetyl-CoA carboxylase 2 [1] came to 83%. Further, the half-maximal inhibitory concentration (IC50) at Acetyl-CoA carboxylase 2 [2] was 1100 nM.
Taken in the same sequence, the figures for `CCCCCCOc1ccc(Oc2ccc(-c3noc(C(C)NC(C)=O)n3)cc2)cc1` (configuration not stated) were 93% and 260 nM.
With `CCCOc1ccc(Oc2ccc(-c3noc(C(C)NC(C)=O)n3)cc2)cc1` (configuration not stated), at Acetyl-CoA carboxylase 2 [1], the Imax came out at 88%. Moreover, the IC50 at Acetyl-CoA carboxylase 2 [2] is 610 nM.
The term EC50 denotes the concentration that produces a half-maximal response. A higher EC50 goes with lower potency in that assay. Consider `CC(=O)N[C@@H](C)c1nc(-c2ccc(Oc3ccccc3)cc2)no1`, for which the Imax on Acetyl-CoA carboxylase 2 [1] was determined as 65%. The concentration giving a half-maximal response (EC50) amounted to 290 nM in experiment [3] and 150 nM in experiment [4]. The half-inhibitory concentration (IC50) at Acetyl-CoA carboxylase 2 [2] came to 220 nM.
For the molecule `CC(=O)N[C@H](C)c1nc(-c2ccc(Oc3ccc(Oc4ccccc4)cc3)cc2)no1`, the Imax on Acetyl-CoA carboxylase 2 [1] worked out at 67%. Further, the 50% inhibitory concentration (IC50) at Acetyl-CoA carboxylase 2 [2] was 7500 nM.
Take `CC(=O)N[C@H](C)c1nc(-c2ccc(Oc3ccccc3)cc2)no1`: the Imax on Acetyl-CoA carboxylase 2 [1] stood at 37%.
In the case of `CC(=O)NCc1nc(-c2ccc(Oc3ccc(O)cc3)cc2)no1`, the Imax at Acetyl-CoA carboxylase 2 [1] came out at 3%.
For the molecule `CC(=O)NC(C)c1nc(-c2ccc(Oc3ccc(Oc4ccccc4)cc3)cc2)no1` (racemic), on Acetyl-CoA carboxylase 2 [1], the Imax was determined as 76%. In addition, the IC50 on Acetyl-CoA carboxylase 2 [2] was 48 nM.
In the case of `CC(=O)NC(C)c1nc(-c2ccc(Oc3ccc(OC(C)C)cc3)cc2)no1` (configuration not stated), the Imax on Acetyl-CoA carboxylase 2 [1] turned out to be 74%. Besides, the half-inhibitory concentration (IC50) on Acetyl-CoA carboxylase 2 [2] was 100 nM.
Take `CCOc1ccc(Oc2ccc(-c3noc(C(C)NC(C)=O)n3)cc2)cc1` (configuration not stated): on Acetyl-CoA carboxylase 2 [1], the Imax was determined as 35%. Further, the concentration giving a half-maximal response (EC50) in experiment [3] was 370 nM; in experiment [4], 330 nM. Also, the IC50 at Acetyl-CoA carboxylase 2 [2] amounted to 420 nM.
On to `COc1ccc(Oc2ccc(-c3noc(C(C)NC(C)=O)n3)cc2)cc1` (configuration not stated), for which the Imax at Acetyl-CoA carboxylase 2 [1] was 17%. Also, the EC50 turned out to be 390 nM in experiment [3] and 210 nM in experiment [4].
On to `CC(=O)NC(C)C#Cc1ccc(Oc2ccc(OC(C)C)cc2)cc1` (configuration not stated), for which the 50% inhibitory concentration (IC50) at Acetyl-CoA carboxylase 2 [2] is 11 nM.
As to `CC(=O)N[C@@H](C)c1nc(-c2ccc(Oc3ccc(Oc4ccccc4)cc3)cc2)no1`, the Imax at Acetyl-CoA carboxylase 2 [1] was found to be 86%. For the same molecule, the half-maximal inhibitory concentration (IC50) at Acetyl-CoA carboxylase 2 [2] was determined as 16 nM.
For the molecule `CC(=O)NC(C)c1nc(-c2ccc(Oc3ccc(O)cc3)cc2)no1` (configuration not stated), at Acetyl-CoA carboxylase 2 [1], the Imax is 24%. Moreover, the 50% effective concentration (EC50) in experiment [3] and in experiment [4] was 1000 nM throughout. The Emax in experiment [5] was 13 to 33%; in experiment [6] it was 2 to 9%.
Turning to `CC(=O)NC(C)c1nc(-c2ccc(Oc3ccccc3)cc2)no1` (racemic), at Acetyl-CoA carboxylase 2 [1], the Imax is 45%. For the same molecule, the EC50 in experiment [3] and in experiment [4] was 320 nM throughout. On Acetyl-CoA carboxylase 2 [2], the concentration for half-maximal inhibition (IC50) was determined as 290 nM.
